# Measured values of several laboratories.
# Compare with care: the assays were run in different laboratories.
# Medium: Caco-2
SMILES,conditions,Papp A→B [nm/s]
O=C(O)COc1cccc(Oc2ccc(-c3noc(-c4ccc(O)cc4)n3)cc2)c1,"2 h, pH 7.4",53
CC(C)(C)NCC(O)COc1cccc2c1CC(O)C(O)C2 (stereo not shown),,0.514
Cn1c(=O)c2c(nc(S)n2C)n(C)c1=O,"10 µM, 2 h",9
C=CC(=O)Nc1cc(Nc2nccc(-c3cn(C)c4ccccc34)n2)c(OC)cc1N(C)CCN(C)C,pH 6.5,125
C[C@H]1O[C@@H](O[C@H]2[C@@H](O)C[C@H](O[C@H]3[C@@H](O)C[C@H](O[C@H]4CC[C@@]5(C)[C@H](CC[C@@H]6[C@@H]5C[C@@H](O)[C@]5(C)[C@@H](C7=CC(=O)OC7)CC[C@]65O)C4)O[C@@H]3C)O[C@@H]2C)C[C@H](O)[C@@H]1O,,0.218
COc1cccc2c(-c3ccccc3)cc(-c3ccc(-c4ccc(C(=O)O)cc4)[nH]3)nc12,,24.2
O=C(COCc1cccnc1)C12CC3CC(CC(C3)C1)C2,20 µM,63
COCCc1ccc(OCC(O)CNC(C)C)cc1 (stereo not shown),pH 6.5,133
CC(C)NCC(O)COc1cccc2ccccc12 (stereo not shown),,465
C[C@H]1O[C@@H](O[C@H]2[C@@H](O)C[C@H](O[C@H]3[C@@H](O)C[C@H](O[C@H]4CC[C@@]5(C)[C@H](CC[C@@H]6[C@@H]5C[C@@H](O)[C@]5(C)[C@@H](C7=CC(=O)OC7)CC[C@]65O)C4)O[C@@H]3C)O[C@@H]2C)C[C@H](O)[C@@H]1O,"5 µM, 1 h",13
COc1cc(F)ccc1-c1ncnc(Nc2cccc(CS(N)(=O)=O)c2)n1,"2 µM, 2 h, pH 7.2",22
Cc1ncsc1-c1ccc(CNC(=O)[C@@H]2C[C@@H](O)CN2C(=O)[C@@H](NC(=O)C2(F)CC2)C(C)(C)C)c(OCCOCCOCCN2CCN(c3cc(-c4ccccc4O)nnc3N)CC2)c1,"2 h, pH 7.2",1.1
CCn1c(=O)c2c(nc(S)n2C)n(C)c1=O,"10 µM, 2 h",27
COc1cc(Cl)c(C(=O)N[C@@H](CN[C@H]2CC[C@@H](N)CC2)Cc2ccc(C#N)cc2)cc1-c1ccc(CN[C@H](C)c2ccc(C)cc2)o1,"2 µM, 2 h, pH 7.2",39
CCC(=O)N[C@H]1Cc2cccc(C(=O)OCOC(=O)C(CC)CC)c2OB1O,"5 µM, 2 h, pH 7.4",82.5
Nc1nc2c(ncn2COCCO)c(=O)[nH]1,"10 µM, 2 h, pH 7.4",0.803
